The target in assay [1] is T1, Purine nucleoside phosphorylase (Homo sapiens, UniProt P00491).
T1 sequence (P00491 whole entry): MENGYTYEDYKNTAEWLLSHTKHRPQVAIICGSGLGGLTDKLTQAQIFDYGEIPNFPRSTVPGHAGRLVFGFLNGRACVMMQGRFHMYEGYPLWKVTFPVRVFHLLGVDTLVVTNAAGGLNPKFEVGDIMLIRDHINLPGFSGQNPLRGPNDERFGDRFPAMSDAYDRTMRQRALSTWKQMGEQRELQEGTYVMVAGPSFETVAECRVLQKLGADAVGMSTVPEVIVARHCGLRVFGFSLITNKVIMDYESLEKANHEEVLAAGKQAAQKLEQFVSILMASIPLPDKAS
Description: Competitive inhibition of PNP in human PBMC using MSEG as substrate by Dixon-plot analysis.

The target of assay [2] is T1, Purine nucleoside phosphorylase. Description: Competitive inhibition of human recombinant PNP using MSEG as substrate by Dixon-plot analysis. In short, it runs like this:
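Human recombinant PNP. Assay mix was 50 mM Tris pH 7.5 with MESG at 40 or 80, constant 500 phosphate and inhibitor 0–500 nM. Enzyme addition started phosphorolysis, read at 360 nm for 5–7 min from initial rates. Ki was taken from Dixon plots (1/v vs [I]) over three independent measurements.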

For assay [3] the target is unchanged. Description: Competitive inhibition of PNP in human Jurkat cells using MSEG as substrate by Dixon-plot analysis. The assay is classed as cell-based.
For assay [4] the target is unchanged. Description: Competitive inhibition of PNP in human K562 cells using MSEG as substrate by Dixon-plot analysis. The assay is classed as cell-based.
For assay [5] the target is unchanged. Description: Competitive inhibition of PNP in human DoHH2 cells using MSEG as substrate by Dixon-plot analysis. The format is cell-based.
For assay [6] the target is unchanged. Description: Competitive inhibition of PNP in human MINO cells using MSEG as substrate by Dixon-plot analysis. The assay is classed as cell-based.
For assay [7] the target is unchanged. Description: Competitive inhibition of PNP in human MC116 cells using MSEG as substrate by Dixon-plot analysis. The format is cell-based.
Assay [8] shares this target. Description: Competitive inhibition of PNP in human SU-DHL-1 cells using MSEG as substrate by Dixon-plot analysis. The assay is classed as cell-based.
For assay [9] the target is unchanged. Description: Competitive inhibition of PNP in human RPMI8226 cells using MSEG as substrate by Dixon-plot analysis. The assay is classed as cell-based, RPMI-8226.
The target is the same in assay [10]. Description: Competitive inhibition of PNP in human OPM2 cells using MSEG as substrate by Dixon-plot analysis. The format is cell-based, OPM-2.
For assay [11] the target is unchanged. Description: Competitive inhibition of PNP in human HBL2 cells using MSEG as substrate by Dixon-plot analysis. The format is cell-based.
Assay [12] has the same target. Description: Competitive inhibition of PNP in human HBL2 tumor cells using MSEG as substrate by Dixon-plot analysis. The format is cell-based.
The target is the same in assay [13]. Description: Competitive inhibition of PNP in human CML cells obtained from patients using MSEG as substrate by Dixon-plot analysis. The format is cell-based.
Assay [14] shares this target. Description: Competitive inhibition of PNP in human AML cells obtained from patients using MSEG as substrate by Dixon-plot analysis. The format is cell-based.
Assay [15] shares this target. Description: Inhibition of human recombinant PNP using MSEG as substrate preincubated with inhibitor within 10 to 20 mins measured after 5 mins by HPLC analysis. An outline of the steps: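 Recombinant human PNP (0.002 units) preincubated with inhibitor (0–250 nM) in 50 mM Tris pH 7.5 at 20 C for 0, 10 or 20 min. Then phosphate (final 500 µM) and MESG (final 20 µM) added; incubated 2 and 5 min at 25 C, aliquots quenched with HCl. MESG phosphorolysis measured by HPLC; activity expressed relative to no-inhibitor assays.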

Usually Ki stands for the equilibrium dissociation constant of an inhibitor or competing ligand from its target. Regarding `Nc1nc2c(ncn2[C@H]2CCN(C(=O)P(=O)(O)O)C2)c(=O)[nH]1`, the Ki in assay [1] stood at 20 nM; in [2], 25 nM; in [3] it was 16 nM; in [4], 60 nM; in assay [5], 50 nM; in [6] it was 30 nM. For the same molecule, the Ki in assay [7] was 50 nM; in [8], 38 nM; in [9], 50 nM; in assay [10], 78 nM; in [11] it was 98 nM; in [12], 100 nM. Also, the Ki in assay [13] was found to be 77 nM; in assay [14], 60 nM.

The IC50 is the concentration that gives 50% inhibition. For the molecule `Nc1nc2c(ncn2[C@@H]2CN(C(=O)P(=O)(O)O)C[C@@H]2O)c(=O)[nH]1`, the inhibition constant (Ki) in assay [1] was 10 nM; in [2] it was 7 nM; in assay [3] it was 10 nM; in [4] it was 10 nM; in assay [5] it was 6 nM; in assay [6], 10 nM. Besides, the inhibition constant (Ki) in [7] amounted to 11 nM; in assay [8], 11 nM; in [9], 20 nM; in assay [10] it was 16 nM; in assay [11], 16 nM; in [12], 24 nM. In addition, the Ki in assay [13] was 14 nM; in assay [14], 12 nM. Moreover, the IC50 in [15] was 10 nM.
